Source: PubChem BioAssay (several laboratories)
Compounds with a hit are over-represented: about 4.7% of the library has one in this group of screens.
RGS4 pot – RGS4 potentiation or activation; B-score at 10 µM; 310,000 compounds, 0.92% hits; HEK293 M3R/inducible RGS4, carbachol calcium flux Fluo4; stronger effect = lower value; AID 463111;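 active means B-score of the integrated calcium signal more than 4 SD below the library mean, with starting fluorescence not abnormally high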;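 further: negative B-score means reduced calcium response which marks RGS4 activation or potentiation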
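Reagent: ECmax carbachol challenge; Test system: M3R-expressing HEK293 line, RGS4 induced by doxycycline; Schedule: overnight RGS4 induction, 30 min dye load 37 °C, 20 min compound RT; Detection: calcium dye Fluo4 fluorescence; Read-out: Agonist-evoked peak-minus-minimum fluorescence over baseline, integrated ratio, B score.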
MrgX1 allo act – allosterically activates human MrgX1 receptor signaling. MrgX1-HEK293, Fluo-4 calcium flux, FDSS; stronger effect = higher value. Q96LB2. B-score at 10 µM. 310,000 compounds, 0.63% hits;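 active means plate-corrected calcium response at least 3 library SD above typical, normal starting fluorescence, not activating the receptor alone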;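 further: compound read alongside a low EC10 to EC30 dose of BAM8-22 agonist; peak minus trough fluorescence over baseline measured at the second addition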
Target sequence (Q96LB2 whole entry, looked up): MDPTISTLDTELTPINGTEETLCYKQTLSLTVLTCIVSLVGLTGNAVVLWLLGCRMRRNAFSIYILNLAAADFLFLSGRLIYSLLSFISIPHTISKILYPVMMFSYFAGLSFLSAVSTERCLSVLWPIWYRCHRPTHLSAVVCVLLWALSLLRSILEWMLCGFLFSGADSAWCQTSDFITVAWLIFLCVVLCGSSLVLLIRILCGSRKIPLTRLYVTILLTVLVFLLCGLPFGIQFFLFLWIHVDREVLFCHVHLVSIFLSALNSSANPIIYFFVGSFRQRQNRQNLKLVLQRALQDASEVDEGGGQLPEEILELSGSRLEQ
MrgX1 ag – human MrgX1 receptor agonism, primary screen; MrgX1-HEK293 cells, Fluo-4 calcium fluorescence, agonist mode; stronger effect = higher value; 310,000 compounds, 0.44% hits; B-score at 10 µM;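 active means calcium response B-score plate-corrected fluorescence ratio at least 3 library SD, with starting fluorescence B-score inside 5 SD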
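System: HEK293 cells stably expressing human MrgX1 receptor; Dosing: test compound in the initial addition of three; Schedule: overnight plating, then 30 min 37 °C plus 30 min room-temperature dye loading; Detection: kinetic calcium dye fluorescence, Fluo-4 NW; Controls: per-plate positive and negative controls for Z′ factor.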
KCC2 mod – modulators of human KCC2 chloride dependent transport. Q9H2X9. KCC2 cells, thallium flux FluoZin-2 fluorescence. B-score of Tl+ flux slope (higher = more flux/activation; lower = inhibition) at 10 µM. 190,000 compounds, 2.2% hits;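 active means thallium flux slope and its plate-corrected score both differing from the plate sample mean at a set confidence after two filtering rounds, in either direction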;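 further: slope of fluorescence scaled to starting intensity during 10 to 20 s after thallium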
MrgX1 antagonist – blocks BAM8-22 activation of human MrgX1 receptor. B-score at 10 µM. 310,000 compounds, 1.3% hits. AID 588676. MRGX1-HEK293 calcium flux, Fluo-4, BAM8-22 antagonism; stronger effect = lower value. Q96LB2;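 active means calcium-response B-score plate-corrected more than 3 library SD below zero, starting fluorescence within 5 deviations, no agonist response on first addition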;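 further: peak minus trough fluorescence over baseline after final BAM8-22 challenge near maximal dose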
RGS4 inh – human RGS4 inhibition. HEK293 M3R/RGS4 inducible, Fluo-4 calcium flux; stronger effect = higher value; triggered by carbachol at its EC20. 310,000 compounds, 0.45% hits. B-score at 10 µM;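 active means B-score, a plate-corrected calcium signal, over three deviations above library mean, with baseline fluorescence within five deviations of library mean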;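 further: RGS4 expression induced by doxycycline in cells with stable M3 receptor; B-score is computed from the integrated fluorescence ratio over baseline after carbachol; higher B-score means a larger calcium signal and so more RGS4 inhibition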
Target sequence (P49798 whole entry, looked up): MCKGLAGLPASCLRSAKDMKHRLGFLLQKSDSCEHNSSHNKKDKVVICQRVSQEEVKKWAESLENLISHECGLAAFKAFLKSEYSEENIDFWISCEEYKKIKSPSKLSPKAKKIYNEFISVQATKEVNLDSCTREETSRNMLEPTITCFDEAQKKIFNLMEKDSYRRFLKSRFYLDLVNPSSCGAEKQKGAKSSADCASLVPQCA
KCC2 sec1 – KCC2 (human) modulation, secondary assay | HEK293-KCC2, thallium flux, FluoZin2 fluorescence; stronger effect = higher value | shares compounds with KCC2 mod | 3,700 compounds, 15% hits | normalised thallium flux (F/F0 slope) at 10 µM;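 active means thallium flux slope above the same plate's solvent-only control mean plus 3 SD; inconclusive means the two replicate wells disagree; inactive means no significant difference from solvent-only control wells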
KCC2 bumet counter – thallium flux despite bumetanide block in KCC2 cells, secondary assay 3; shares compounds with KCC2 mod; normalized thallium flux at 10 µM; HEK293-KCC2 + bumetanide/ouabain, thallium flux FluoZin2; stronger effect = higher value; 3,700 compounds, 49% hits;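 active means thallium entry rate above the same plate's blocked-transporter control wells by more than 3 SD; inconclusive means the two repeat wells disagree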;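 further: raw slope of fluorescence over initial fluorescence between 10 and 20 s after thallium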
KCC2 sec2 – KCC2 (human) modulation, second secondary assay; shares compounds with KCC2 mod; HEK293-KCC2, thallium flux FluoZin2 fluorescence; actives lie on both sides; F/F0 rise rate, 10–20 s post-thallium; normalized thallium flux at 10 µM; 3,700 compounds, 23% hits; AID 1715;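 active means thallium flux slope more than 3 SD above or below the plate's solvent-only control mean, mostly below; inconclusive means the two repeat wells disagreed; inactive means no significant shift from solvent-only controls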;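 further: raw slope with 0.1% DMSO as baseline and bumetanide as block control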
HEK counter1 – acts in parental HEK cells, KCC2 counter-screen; shares compounds with KCC2 mod; AID 1716; 3,700 compounds, 46% hits; thallium flux rate (normalised fluorescence) at 10 µM; HEK293 parental cells, thallium flux FluoZin2, ouabain; baseline-ratio fluorescence slope, 10–20 s after thallium;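 active means thallium flux rate significantly above the same plate's solvent-only control wells, beyond their mean plus 3 SD; inconclusive means the two replicate wells gave conflicting results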
KCC2 ouabain – modulates human KCC2 on retest with ouabain. 3,700 compounds, 48% hits. raw Tl+ flux slope (below DMSO = inhibition, above = activation) at 10 µM. shares compounds with KCC2 mod. HEK293-KCC2, thallium flux FluoZin2 fluorescence; bidirectional: low = inhibitor, high = activator;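 active means thallium flux slope beyond 3 SD from same-plate DMSO control mean in most replicates, usually higher, sometimes lower; inconclusive means repeat tests gave conflicting results; inactive means no significant difference from controls in most replicates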;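 further: slope of initial-normalized fluorescence between seconds 10 and 20 after thallium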
HEK293 Tl flux2 – parental HEK flux effect, counter-screen 2. thallium flux slope at 10 µM. AID 1718. HEK293 parental, thallium flux FluoZin-2 fluorescence slope. 3,700 compounds, 33% hits. shares compounds with KCC2 mod;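 active means thallium flux slope above the same plate's solvent-control mean plus 3 SD in both duplicate wells; inconclusive means duplicate wells that disagreed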;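 further: run without ouabain in cells lacking the KCC2 cotransporter; slope of fluorescence scaled to its starting value between 10 and 20 s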
An asterisk follows results filed as active; i = inactive; ? = inconclusive; · = no result shown.

SMILES	RGS4 pot	MrgX1 allo act	MrgX1 ag	KCC2 mod	MrgX1 antagonist	RGS4 inh	KCC2 sec1	KCC2 bumet counter	KCC2 sec2	HEK counter1	KCC2 ouabain	HEK293 Tl flux2
Cc1ccc(-c2n[nH]c(=S)n2/N=C/c2cccn2C)cc1	i	i	i	5.19*	i	i	0.0116	0.0308*	0.0341	0.00934*	0.0262	0.0114*
COc1ccc(-c2cc(CCCC(=O)NCCc3cc(OC)ccc3OC)no2)cc1	i	i	i	-4.68*	i	i	0.00714	0.00417	0.0314	0.00711	0.0173	0.0112
COC(=O)c1ccc(OC)c(CN2CCCN(Cc3ccc(F)cc3)S2(=O)=O)c1	i	i	i	·	i	i	·	·	·	·	·	·
COc1ccc(/C=C(\NC(=O)c2ccc(Cl)cc2)C(=O)NCC2CCCO2)cc1OC (configuration not stated)	i	i	i	·	i	i	·	·	·	·	·	·
O=C(Nc1ccccc1Cl)N1CCN(c2ccc3nnc(-c4ccc(F)cc4)n3n2)CC1	i	i	i	-3.92*	i	i	0.00921	0.00715	0.0301	0.00926*	0.0189	0.0103
O=C(c1noc2c1CSc1ccccc1-2)N1CCN(c2ccc(Cl)cc2)CC1	i	i	i	·	i	i	·	·	·	·	·	·
O=c1c2ccccc2c(-c2n[nH]c(=S)o2)nn1Cc1ccccc1	i	i	i	-4.92*	i	i	0.00881	0.00568	?	0.00684	0.0136*	?
O=C(CCN1CCN(C/C=C/c2ccccc2)CC1)Nc1ccccc1	i	i	i	-1.54	i	i	·	·	·	·	·	·
CCNC(=S)N(CCO)Cc1cc2cc3c(cc2[nH]c1=O)OCO3	i	i	i	·	i	i	·	·	·	·	·	·
O=C(CN1CCN(c2ccccn2)CC1)Nc1ccc2ccccc2c1	i	i	i	·	i	i	0.00661	0.00416	0.0287	0.0077	0.0171	0.00975
COC(=O)c1c(NC(=S)Nc2cc(OC)c(Cl)cc2OC)sc2c1CCCCC2	i	i	i	6.86*	i	i	0.0152*	0.0253*	0.0339	0.0111*	0.0238	?
O=[N+]([O-])c1ccc(/C=N/Nc2nc(N3CCCC3)nc(N3CCCC3)n2)o1	i	i	i	6.13*	i	i	0.00533	0.00443	0.029	0.0078	0.0183	0.0106
COc1ccc(S(=O)(=O)NCc2ccccc2)cc1	i	i	i	-0.456	i	i	·	·	·	·	·	·
Cc1cc(NC(=O)CCC(=O)N(c2ccccc2)C(C(=O)NC2CCCC2)c2ccccc2C)no1 (configuration not stated)	i	i	i	·	i	i	·	·	·	·	·	·
O=[N+]([O-])c1cccc(/C=N/NC2=NS(=O)(=O)c3ccccc32)c1	i	i	i	-3.76*	i	i	0.01	?	0.0306	0.00727	0.02	0.00983
Cc1ccc(N(CC(=O)NCc2ccccc2)C(=O)c2csnn2)cc1	i	i	i	·	i	i	·	·	·	·	·	·
Cc1nnc(NC(=O)c2ccc3ccccc3c2)o1	·	i	i	·	i	·	0.012*	0.0158*	0.0299	0.0107*	0.0261*	0.0104
C/C(=N\NC(=S)NC(C)C)c1ccccc1	i	i	i	5.76*	i	i	?	0.0204*	0.0283	0.00945*	0.0459*	?
CC(C)C(C(=O)NC1CCCC1)N(CC1CCCO1)C(=O)CNS(=O)(=O)c1ccc(F)cc1 (configuration not stated)	i	i	i	·	i	i	·	·	·	·	·	·
O=C(NC1CC2CCCC(C1)N2Cc1ccccc1)c1ccc([N+](=O)[O-])cc1 (configuration not stated)	i	i	i	·	i	i	·	·	·	·	·	·
O=C(Cn1cnc2scc(-c3ccc(F)cc3)c2c1=O)N1CCOCC1	i	i	i	0.0973	i	i	·	·	·	·	·	·
CCC1CCCCN1C(=S)NC(=O)c1ccc(F)c(S(=O)(=O)N2CCOCC2)c1 (configuration not stated)	i	i	i	3.2*	i	i	?	0.0188*	0.0292	0.0105*	0.0288*	?
S=c1[nH]nc(-c2ccco2)n1/N=C/C=C/c1ccccc1	i	i	i	7.01*	i	i	0.0179	0.0331*	0.0346	0.0157*	0.0213	0.0179*
CCN(CC)CCNC(=O)C12CC3CC(CC(C3)C1)C2	i	i	i	1.29	i	i	·	·	·	·	·	·
Cn1c(C(=O)NCCCN2CCc3ccccc3C2)cc2c(=O)n(C)c3ccccc3c21	i	i	i	·	i	i	0.0058	0.00541	0.0231*	0.00778	?	0.0116
SMILES	RGS4 pot	MrgX1 allo act	MrgX1 ag	KCC2 mod	MrgX1 antagonist	RGS4 inh	KCC2 sec1	KCC2 bumet counter	KCC2 sec2	HEK counter1	KCC2 ouabain	HEK293 Tl flux2
Cc1cc(Br)ccc1-n1[nH]c(C)c(C=Nc2cccc3nsnc23)c1=O	i	i	i	16.4*	i	i	0.0109	0.0433*	0.0292	0.0166*	0.0398*	?
Cc1ccccc1Nc1nc(=O)c2cc([N+](=O)[O-])ccc2s1	i	i	i	4.2*	i	i	0.00575	0.02*	0.0359	0.0163*	0.0307*	0.0164*
O=C(c1cc(-c2ccccn2)nc2ccc(Br)cc12)N1CCc2ccccc2C1	i	·	·	·	·	i	·	·	·	·	·	·
CC(OC(=O)Cn1[nH]c(=O)c2ccccc2c1=O)C(=O)Nc1cccc(Cl)c1 (configuration not stated)	i	i	i	·	i	i	·	·	·	·	·	·
O=C1CCCc2c1[nH]c1ccc(CN3CCCCC3)cc21	i	i	i	-5.07*	i	i	0.00521	0.00482	0.0293	0.00772	0.0185	0.0103
S=c1[nH]nc(Nc2cccc(Cl)c2)s1	i	i	i	-5.84*	i	i	0.00606	0.00507	0.0198*	0.00819	?	0.0117
CCCCn1c(N)c(N(CC)C(=O)c2cccc(S(=O)(=O)N3CCN(C)CC3)c2)c(=O)[nH]c1=O	i	i	i	·	i	i	·	·	·	·	·	·
